Molecules are shown by their SMILES. Where only a bound is given, the exact number is not on record here.

Data on one molecule can be found in ChEMBL document CHEMBL2029242 (J Med Chem, 2012).

Data set [1] is described as follows: Tmax in Sprague-Dawley rat at 10 mg/kg, po. It is filed as ADME, organism-based. More on the design: dose 10 mg/kg, route oral. As to conditions: in vivo. The procedure, abridged: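 Male Sprague-Dawley rats (250–350 g, jugular-catheterized) received a single dose either iv at 1 mg/kg in 3:1 PEG400/water (n = 2) or po at 10 mg/kg in Pharmatek #6 (n = 3). Plasma was sampled at 5 min (iv only), 15 and 30 min, and 1, 2, 4, 6 and 24 h. Samples were analyzed by LC-MS/MS after acetonitrile precipitation. Parameters came from noncompartmental linear-trapezoidal analysis of individual animals.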

The target of data set [2] is Tyrosine-protein kinase JAK2 (Homo sapiens, UniProt O60674). Put plainly: Inhibition of JAK2 in human HEK293 cells after 1 hr by competition binding assay. It is filed as cell-based. An outline of the steps: (§1)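 Unbound kinase was captured on immobilized affinity ligand and quantified by qPCR. Kd came from eleven serial 3-fold dilutions, as the mean of duplicates.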

In data set [3] the target is Phosphatidylinositol 4,5-bisphosphate 3-kinase catalytic subunit beta isoform (Homo sapiens, UniProt P42338). Put plainly: Inhibition of PIK3-CB in human HEK293 cells after 1 hr by competition binding assay. It is filed as cell-based. An outline of the steps:
as §1

Data set [4] in a line: AUC (0 to 24 hrs) in beagle dog at 10 mg/kg, po. The class given is ADME, organism-based, Canis lupus familiaris. More on the design: time < 24 hr, dose 10 mg/kg, route oral. The following applies: plasma. An outline of the steps:
(§2)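 Single-dose PK. Rats: male Sprague−Dawley, jugular-catheterized, 1 mg/kg iv in 3:1 PEG400/water (n = 2) and 10 mg/kg po in Pharmatek #6 (n = 3). Female athymic nude mice: 100 mg/kg po in Pharmatek #6 (n = 3). Beagle dogs and male cynomolgus monkeys (n = 3): crossover, 1 mg/kg iv and 10 mg/kg po in 22% HPβCD, overnight fast. Plasma LC-MS/MS to 24 h; noncompartmental parameters, mean ± SD.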

Data set [5] is described as follows: Volume of distribution in beagle dog at 1 mg/kg, iv and 10 mg/kg, po. It is filed as ADME, organism-based, Canis lupus familiaris. As to conditions: in vivo. An outline of the steps:
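Male non-naive cynomolgus monkeys (2.6–3.4 kg) and beagle dogs (10.3–11.9 kg), n = 3 each, were dosed in a crossover design with a ≥7-day washout. Doses were 10 mg/kg by nasogastric gavage and 1 mg/kg as a saphenous iv bolus, both free base in 22% HPβCD. Animals were fasted overnight until about 4 h post dose. Femoral plasma was sampled from predose to 24 h and analyzed by LC-MS/MS. Parameters came from noncompartmental analysis; mean ± SD reported.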

In the next data set the test system is Mus musculus. Put plainly: Toxicity in athymic nude mouse xenografted with human COLO205 cells at 100 mg/kg, po bid for 14 days. It is filed as organism-based, COLO 205. Also noted: dose 100 mg/kg, route oral. The following applies: in vivo, 336 h. The procedure, abridged: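 Athymic nude mice (20–25 g) were inoculated subcutaneously in the flank with 1×10^6 Colo-205 cells. At 150–200 mm3 they were randomized (n = 10/group) to oral vehicle (22% HPβCD) or 10, 30 or 100 mg/kg BID for 14 days. Calipers were used three times weekly. Body weight and behavior were monitored, with 7–10 days of follow-up after dosing. Partial regression meant volume falling in ≥3 successive measurements, ending below baseline but still palpable.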
In general terms: Xenograft models place foreign cells or tissue in a host animal.

The target in the next data set is Aurora kinase B (Homo sapiens, UniProt Q96GD4). Briefly: Inhibition of Aurora B in human HEK293 cells after 1 hr by competition binding assay. The class given is cell-based. An outline of the steps:
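KINOMEscan competition binding. Binding reactions ran at rt for 1 h. Unbound kinase was captured on an immobilized affinity ligand and quantified by qPCR. Each kinase was tested individually.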

The target in data set [6] is Serine/threonine-protein kinase B-raf (Homo sapiens, UniProt P15056, V600E).
Another data set concerns the target Cytochrome P450 1A2 (Homo sapiens, UniProt P05177). Put plainly: Inhibition of human CYP1A2. It is filed as ADME. An outline of the steps:
(§3)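 Pooled human liver microsomes (0.25 mg/mL) with NADPH (1 mM) and five pooled probe substrates (testosterone, diclofenac, dextromethorphan, mephenytoin, phenacetin). Test compound ran at eight concentrations, 0.31−40 μM, 20 min at 37 °C, with pooled control inhibitors in parallel. Isoform-specific metabolites were measured by LC-MS/MS.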

Data set [7] in a line: Half life in beagle dog at 1 mg/kg, iv and 10 mg/kg, po. It is filed as ADME, organism-based, Canis lupus familiaris. The following applies: in vivo. The procedure, abridged:
as §2

The target of the next data set is Cytochrome P450 2C9 (Homo sapiens, UniProt P11712). Put plainly: Inhibition of human CYP2C9. The class given is ADME. An outline of the steps: as §3
Data set [8] in a line: Half life in dog liver microsomes. The class given is ADME, Canis lupus familiaris, Microsome. An outline of the steps: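 Pooled liver microsomes (0.5 mg/mL) in 0.1 M phosphate pH 7.4 with 6.5 mM MgCl2 and compound at 1 μM (0.2% DMSO). NADPH (1 mM) started the reaction at 37 °C, with minus-NADPH and testosterone controls. Aliquots taken at 0, 5, 15, 30 and 60 min were quenched in acetonitrile; duplicates.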
For orientation: Liver microsomes are vesicles of endoplasmic reticulum, rich in cytochrome P450 enzymes.

The test system of the next data set is SK-MEL-28. Briefly: Cytotoxicity against human SK-MEL-28 cells expressing BRAF V600E mutant after 72 hrs by cell titer blue assay. The class given is functional, cell-based. As to conditions: SK-MEL-28, 72 h. The procedure, abridged: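 Cells were grown in ATCC-recommended media and kept overnight in 0.5% serum. They were then exposed to compound for 72 h, and Cell Titer Blue was added for 3 h. EC50 came from fluorometric concentration−response curves, run in duplicate and repeated at least once.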
For orientation: Resazurin is reduced to fluorescent resorufin, in cell work by metabolically active cells.

Phosphatidylinositol 4,5-bisphosphate 3-kinase catalytic subunit beta isoform, sequence (P42338 whole entry, canonical isoform): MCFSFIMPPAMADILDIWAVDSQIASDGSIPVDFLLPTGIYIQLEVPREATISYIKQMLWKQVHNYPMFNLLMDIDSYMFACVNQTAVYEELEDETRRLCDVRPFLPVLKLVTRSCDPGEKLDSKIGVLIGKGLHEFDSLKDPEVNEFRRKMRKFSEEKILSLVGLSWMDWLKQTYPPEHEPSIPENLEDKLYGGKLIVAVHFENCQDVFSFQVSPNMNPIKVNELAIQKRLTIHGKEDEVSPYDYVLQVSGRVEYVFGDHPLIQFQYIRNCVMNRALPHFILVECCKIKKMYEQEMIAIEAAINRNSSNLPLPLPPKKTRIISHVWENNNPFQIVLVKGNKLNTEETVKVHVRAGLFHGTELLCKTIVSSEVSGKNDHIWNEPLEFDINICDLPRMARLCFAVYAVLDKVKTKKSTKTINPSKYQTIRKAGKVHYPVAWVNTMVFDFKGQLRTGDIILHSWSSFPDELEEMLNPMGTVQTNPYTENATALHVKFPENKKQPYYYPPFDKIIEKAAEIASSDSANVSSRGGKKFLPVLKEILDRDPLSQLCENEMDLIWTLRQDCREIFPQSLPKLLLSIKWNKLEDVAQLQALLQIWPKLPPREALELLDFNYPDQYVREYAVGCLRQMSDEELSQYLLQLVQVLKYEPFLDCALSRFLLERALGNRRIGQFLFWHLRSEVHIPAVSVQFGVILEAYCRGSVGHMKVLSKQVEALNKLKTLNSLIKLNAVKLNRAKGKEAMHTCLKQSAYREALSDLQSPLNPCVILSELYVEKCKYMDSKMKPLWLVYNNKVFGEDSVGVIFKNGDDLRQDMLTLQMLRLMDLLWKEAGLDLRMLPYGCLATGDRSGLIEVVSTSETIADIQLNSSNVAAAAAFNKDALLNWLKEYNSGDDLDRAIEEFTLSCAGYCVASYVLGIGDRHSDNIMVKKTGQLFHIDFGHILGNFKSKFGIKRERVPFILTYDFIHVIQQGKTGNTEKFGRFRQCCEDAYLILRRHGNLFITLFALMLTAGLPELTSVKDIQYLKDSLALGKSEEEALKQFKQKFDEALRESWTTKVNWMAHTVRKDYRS
Aurora kinase B, sequence (Q96GD4 whole entry): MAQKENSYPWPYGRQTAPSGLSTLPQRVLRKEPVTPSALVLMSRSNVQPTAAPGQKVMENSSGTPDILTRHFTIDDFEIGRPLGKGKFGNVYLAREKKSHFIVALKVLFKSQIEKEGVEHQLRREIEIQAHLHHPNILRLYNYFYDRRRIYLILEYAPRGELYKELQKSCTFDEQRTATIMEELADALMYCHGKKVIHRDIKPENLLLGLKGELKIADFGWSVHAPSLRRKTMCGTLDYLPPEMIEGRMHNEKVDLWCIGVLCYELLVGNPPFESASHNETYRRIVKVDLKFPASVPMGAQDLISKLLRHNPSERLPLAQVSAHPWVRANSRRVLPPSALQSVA
Serine/threonine-protein kinase B-raf, sequence (P15056 2-766 V600E limits assumed): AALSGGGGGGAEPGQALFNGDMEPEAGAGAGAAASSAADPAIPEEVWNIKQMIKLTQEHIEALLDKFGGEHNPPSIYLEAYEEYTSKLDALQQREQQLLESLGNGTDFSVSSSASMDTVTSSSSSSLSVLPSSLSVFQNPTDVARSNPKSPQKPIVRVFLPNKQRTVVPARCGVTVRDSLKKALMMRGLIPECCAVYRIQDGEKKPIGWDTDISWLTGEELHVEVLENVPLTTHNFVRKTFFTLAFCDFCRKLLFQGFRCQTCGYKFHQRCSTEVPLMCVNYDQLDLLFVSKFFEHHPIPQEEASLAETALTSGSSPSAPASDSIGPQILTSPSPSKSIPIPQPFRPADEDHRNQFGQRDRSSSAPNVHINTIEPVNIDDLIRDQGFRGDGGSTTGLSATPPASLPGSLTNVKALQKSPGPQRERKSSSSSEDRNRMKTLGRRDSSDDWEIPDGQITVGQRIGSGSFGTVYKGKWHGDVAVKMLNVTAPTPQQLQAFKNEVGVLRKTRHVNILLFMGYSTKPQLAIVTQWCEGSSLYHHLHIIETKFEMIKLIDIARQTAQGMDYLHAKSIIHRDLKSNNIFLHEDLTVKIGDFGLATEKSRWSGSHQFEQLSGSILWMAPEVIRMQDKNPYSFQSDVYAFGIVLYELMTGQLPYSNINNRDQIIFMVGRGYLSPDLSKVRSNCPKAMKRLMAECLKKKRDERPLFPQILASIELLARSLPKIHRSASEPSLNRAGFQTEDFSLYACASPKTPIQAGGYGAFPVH
Tyrosine-protein kinase JAK2, sequence (O60674 whole entry): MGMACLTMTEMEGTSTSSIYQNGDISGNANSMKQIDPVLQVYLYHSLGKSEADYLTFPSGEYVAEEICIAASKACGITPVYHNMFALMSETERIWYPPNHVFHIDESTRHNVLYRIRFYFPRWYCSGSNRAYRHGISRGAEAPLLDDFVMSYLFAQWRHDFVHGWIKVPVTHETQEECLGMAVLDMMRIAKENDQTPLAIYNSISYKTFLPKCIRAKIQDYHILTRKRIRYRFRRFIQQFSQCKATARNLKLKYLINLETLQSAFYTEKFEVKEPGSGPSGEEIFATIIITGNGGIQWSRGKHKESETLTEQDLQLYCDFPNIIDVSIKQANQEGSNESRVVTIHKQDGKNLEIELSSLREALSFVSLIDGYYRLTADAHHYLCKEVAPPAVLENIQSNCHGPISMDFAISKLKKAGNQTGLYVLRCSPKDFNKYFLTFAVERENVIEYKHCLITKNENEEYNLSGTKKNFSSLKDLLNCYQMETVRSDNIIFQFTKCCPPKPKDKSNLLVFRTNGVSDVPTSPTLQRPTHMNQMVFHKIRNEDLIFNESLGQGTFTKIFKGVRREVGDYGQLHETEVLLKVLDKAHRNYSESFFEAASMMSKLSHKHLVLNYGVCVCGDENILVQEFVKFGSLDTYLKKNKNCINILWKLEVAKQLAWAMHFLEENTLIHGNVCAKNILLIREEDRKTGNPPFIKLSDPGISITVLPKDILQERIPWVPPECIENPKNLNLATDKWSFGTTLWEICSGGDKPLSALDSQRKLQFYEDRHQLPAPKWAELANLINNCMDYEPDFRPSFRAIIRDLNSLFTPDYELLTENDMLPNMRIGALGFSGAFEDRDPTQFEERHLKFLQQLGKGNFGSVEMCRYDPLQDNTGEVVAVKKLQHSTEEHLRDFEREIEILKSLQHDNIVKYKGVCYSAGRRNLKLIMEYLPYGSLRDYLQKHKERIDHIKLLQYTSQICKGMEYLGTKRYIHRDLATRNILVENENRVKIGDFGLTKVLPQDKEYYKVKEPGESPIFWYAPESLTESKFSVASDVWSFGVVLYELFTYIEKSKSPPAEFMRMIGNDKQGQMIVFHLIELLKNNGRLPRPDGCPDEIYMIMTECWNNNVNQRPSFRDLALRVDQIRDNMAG
Cytochrome P450 2C9, sequence (P11712 whole entry): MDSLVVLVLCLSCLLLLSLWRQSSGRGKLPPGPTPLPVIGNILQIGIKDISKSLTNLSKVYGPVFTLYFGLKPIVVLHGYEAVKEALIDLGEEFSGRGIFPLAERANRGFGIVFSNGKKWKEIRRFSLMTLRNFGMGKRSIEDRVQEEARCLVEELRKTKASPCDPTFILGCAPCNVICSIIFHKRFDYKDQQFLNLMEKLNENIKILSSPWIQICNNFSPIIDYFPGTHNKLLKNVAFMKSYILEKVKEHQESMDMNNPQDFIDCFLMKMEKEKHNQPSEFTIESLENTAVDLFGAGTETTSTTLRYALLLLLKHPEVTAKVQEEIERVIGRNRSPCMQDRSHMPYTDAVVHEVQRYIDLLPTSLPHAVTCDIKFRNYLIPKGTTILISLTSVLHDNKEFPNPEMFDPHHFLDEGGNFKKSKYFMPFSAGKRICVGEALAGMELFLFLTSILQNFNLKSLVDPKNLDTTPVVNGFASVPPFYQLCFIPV
Cytochrome P450 1A2, sequence (P05177 whole entry, canonical isoform): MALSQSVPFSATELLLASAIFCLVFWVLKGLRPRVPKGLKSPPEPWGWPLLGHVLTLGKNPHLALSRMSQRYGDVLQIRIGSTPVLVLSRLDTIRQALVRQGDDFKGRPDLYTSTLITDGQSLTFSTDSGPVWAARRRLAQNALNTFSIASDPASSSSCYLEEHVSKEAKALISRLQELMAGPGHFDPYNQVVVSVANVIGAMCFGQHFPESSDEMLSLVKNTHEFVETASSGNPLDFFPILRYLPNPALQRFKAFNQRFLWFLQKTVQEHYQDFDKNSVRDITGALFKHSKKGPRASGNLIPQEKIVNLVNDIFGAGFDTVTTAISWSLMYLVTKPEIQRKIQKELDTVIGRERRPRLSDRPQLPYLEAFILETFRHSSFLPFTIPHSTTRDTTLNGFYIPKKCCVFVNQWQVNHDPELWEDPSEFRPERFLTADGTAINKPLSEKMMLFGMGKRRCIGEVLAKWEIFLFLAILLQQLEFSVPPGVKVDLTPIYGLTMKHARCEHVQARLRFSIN

The Tmax is the time from dosing to the highest level. As usually defined, the Kd is a measure of binding affinity in units of concentration. A low value points to a tighter complex. Usually AUC(0-t) stands for the area under the concentration-time curve up to a stated or last time point. In general, IC50 refers to the concentration needed to halve the response being measured. Higher therefore signals a need for much substance. Broadly, the half-life is the time in which the quantity being followed falls by half. Higher therefore signals slow decline. What is called EC50 is the concentration giving half of the maximal effect. Lower therefore signals higher potency in that assay. Take `COc1cc2ncnc(Oc3cccc(NC(=O)Nc4cc(C(C)(C)C(F)(F)F)on4)c3)c2cc1OC` [CEP-32496]: in data set [1], the Tmax was determined as 2 h. The Kd in [2] was 4.7 µM; in data set [3], greater than 10 µM; at Aurora kinase B it was greater than 10 µM; in data set [6] it was 0.014 µM. This molecule also showed an AUC(0-t) at 24 h in data set [4] of 55.1 µM·h. In data set [5], this molecule yielded a Vd of 4.5 L/kg. Besides, the Activity result in the data set with Mus musculus was “Non-toxic”. For the same molecule, the IC50 against Cytochrome P450 1A2 and against Cytochrome P450 2C9 was greater than 10 µM throughout. The half-life was 12 h in [7] and greater than 1 h in data set [8]. Also, in the data set on SK-MEL-28, a half-maximal response (EC50) required 0.454 µM.
